Measurements reported in ChEMBL document CHEMBL1153265, “Quinolines as a novel structural class of potent and selective PDE4 inhibitors: optimisation for oral administration” (Bioorg Med Chem Lett, 2009).
In brackets after ≈: the same amount, converted by molar mass. Values belong to the molecule of their own block, whether it stands above or below them.

Tests used:
Blood = assay: Inhibition of LPS-induced TNFalpha production in human whole blood; assay type: functional, tissue-based
[1] = Selectivity for human recombinant PDE4B over bovine aorta PDE3; assay type: tissue-based
In short: (§1)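 Catalytic activity of human recombinant PDE4B, PDE3 purified from bovine aorta and human recombinant PDE5 was measured by scintillation proximity assay in 96-well format. Selectivity compares inhibition of PDE4B with inhibition of the other enzyme.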

Homo sapiens = organism: Homo sapiens; assay: Selectivity for human recombinant PDE4B over human recombinant PDE5; in short: as §1
[2] = molecular target: 3',5'-cyclic-AMP phosphodiesterase 4B (Homo sapiens, UniProt Q07343); assay: Inhibition of human recombinant PDE4B by scintillation proximity assay
Sequence of 3',5'-cyclic-AMP phosphodiesterase 4B (Q07343 whole entry): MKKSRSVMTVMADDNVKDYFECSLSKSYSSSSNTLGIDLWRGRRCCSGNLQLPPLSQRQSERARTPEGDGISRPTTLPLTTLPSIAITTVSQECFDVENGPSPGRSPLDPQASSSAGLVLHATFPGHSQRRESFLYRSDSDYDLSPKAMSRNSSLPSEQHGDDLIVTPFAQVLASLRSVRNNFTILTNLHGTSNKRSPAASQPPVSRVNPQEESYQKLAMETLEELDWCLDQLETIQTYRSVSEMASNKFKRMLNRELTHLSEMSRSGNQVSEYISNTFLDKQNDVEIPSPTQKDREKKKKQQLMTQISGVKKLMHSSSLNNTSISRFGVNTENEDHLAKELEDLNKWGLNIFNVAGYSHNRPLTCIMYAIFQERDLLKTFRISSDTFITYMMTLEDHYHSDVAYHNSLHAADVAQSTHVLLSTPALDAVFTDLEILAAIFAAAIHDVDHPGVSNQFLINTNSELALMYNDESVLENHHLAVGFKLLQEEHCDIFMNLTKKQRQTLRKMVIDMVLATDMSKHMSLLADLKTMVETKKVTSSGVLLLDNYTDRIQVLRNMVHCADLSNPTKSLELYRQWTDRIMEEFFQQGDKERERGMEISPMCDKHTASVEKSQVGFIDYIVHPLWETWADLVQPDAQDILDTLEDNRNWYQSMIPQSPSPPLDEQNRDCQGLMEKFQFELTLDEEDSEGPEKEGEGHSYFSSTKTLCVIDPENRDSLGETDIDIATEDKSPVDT

[3] = Solubility of the compound; assay type: physicochemical
[4] = Oral bioavailability in Sprague-Dawley CD rat at 1 mg/kg; assay type: ADME, organism-based; conditions: in vivo
In short: (§2)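 Male CD Sprague rats, each compound given intravenously and orally at 1 mg/kg. Pharmacokinetic parameters derived from both routes.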

[5] = Half life in Sprague-Dawley CD rat at 1 mg/kg, iv and 1 mg/kg, po; assay type: ADME, organism-based; conditions: in vivo; in short: as §2
[6] = Clearance in Sprague-Dawley CD rat at 1 mg/kg, iv and 1 mg/kg, po; assay type: ADME, organism-based; conditions: in vivo; in short: as §2
[7] = Selectivity for human recombinant PDE4B over PDE1
[8] = Selectivity for human recombinant PDE4B over PDE2
[9] = Selectivity for human recombinant PDE4B over PDE6
[10] = Selectivity for human recombinant PDE4B over PDE7
[11] = AUC in Sprague-Dawley CD rat at 1 mg/kg, po; assay type: ADME, organism-based; parameters: dose 1 mg/kg, route oral; conditions: plasma; in short: as §2

Structure (SMILES): O=C(Nc1c(Cl)cncc1Cl)c1ccc(OC(F)F)c(OCC2CC2)c1 [ROFLUMILAST]
IC50 (Blood): 20 nM | fold change (FC) [1]: > 300 | fold change (FC) (Homo sapiens): > 300

Structure (SMILES): CS(=O)(=O)c1ccc2ncc(C(N)=O)c(Nc3cccnc3)c2c1
IC50 [2]: 100 nM | IC50 (Blood): 2000 nM

Structure (SMILES): CS(=O)(=O)c1ccc2ncc(C(N)=O)c(NC3CCOCC3)c2c1
IC50 [2]: > 31600 nM

Structure (SMILES): COc1cccc(Nc2cc(C(N)=O)nc3ccc(S(C)(=O)=O)cc23)c1
IC50 [2]: 7940 nM

Structure (SMILES): COc1cccc(Nc2c(CN)cnc3ccc(S(=O)(=O)c4ccccc4)cc23)c1
IC50 [2]: 251 nM

Structure (SMILES): COc1cccc(Nc2c(C(=O)O)cnc3ccc(S(=O)(=O)c4ccccc4)cc23)c1
IC50 [2]: 12600 nM

Structure (SMILES): Cc1cc(S(C)(=O)=O)cc2c(Nc3cccc(C#N)c3)c(C(N)=O)cnc12
IC50 (Blood): 25.1 nM | bioavailability [4]: 27% | half-life [5]: 2.3 h | clearance [6]: 19 mL/min/kg | solubility [3]: 18 µg/mL (≈ 47.3 µM) | fold change (FC) [7]: > 100 | fold change (FC) [8]: > 100 | fold change (FC) [9]: > 100 | fold change (FC) [10]: > 100

Structure (SMILES): COc1cc(Nc2c(C(N)=O)cnc3c(Cl)cc(S(C)(=O)=O)cc23)ccc1F
IC50 (Blood): 7.94 nM | AUC [11]: 16 ng·h/mL

Structure (SMILES): CNC(=O)c1cnc2ccc(S(C)(=O)=O)cc2c1Nc1cccc(OC)c1
IC50 [2]: 3160 nM

Structure (SMILES): COc1cccc(Nc2c(-c3nc(C)no3)cnc3ccc(S(C)(=O)=O)cc23)c1
IC50 [2]: 15800 nM

Structure (SMILES): COc1cccc(Nc2c(C(N)=O)cnc3ccc(S(=O)(=O)c4ccccc4)cc23)c1
IC50 [2]: 1.58 nM

Structure (SMILES): COc1cc(Nc2c(C(N)=O)cnc3c(OC)cc(S(C)(=O)=O)cc23)ccc1F
IC50 [2]: 5.01 nM | IC50 (Blood): 251 nM | AUC [11]: 81 ng·h/mL

Structure (SMILES): COc1cc(Nc2c(C(N)=O)cnc3c(C)cc(S(C)(=O)=O)cc23)ccc1F
IC50 [2]: 0.316 nM | IC50 (Blood): 7.94 nM | bioavailability [4]: 82% | half-life [5]: 1.6 h | clearance [6]: 16 mL/min/kg | solubility [3]: 5 µg/mL (≈ 12.4 µM) | AUC [11]: 770 ng·h/mL | fold change (FC) [7]: > 100 | fold change (FC) [8]: > 100 | fold change (FC) [9]: > 100 | fold change (FC) [10]: > 100

Structure (SMILES): CCc1cc(S(C)(=O)=O)cc2c(Nc3ccc(F)c(OC)c3)c(C(N)=O)cnc12
IC50 (Blood): 12.6 nM

Structure (SMILES): COc1cccc(Nc2c(C#N)cnc3ccc(S(C)(=O)=O)cc23)c1
IC50 [2]: 501 nM

Structure (SMILES): CS(=O)(=O)c1ccc2ncc(C(N)=O)c(Nc3cccc4c3CCO4)c2c1
IC50 [2]: 2.51 nM | IC50 (Blood): 25.1 nM | bioavailability [4]: 38% | half-life [5]: 1.7 h | clearance [6]: 38 mL/min/kg | solubility [3]: 43 µg/mL (≈ 112 µM)

Structure (SMILES): COc1cccc(Nc2c(-c3nnc(C)o3)cnc3ccc(S(C)(=O)=O)cc23)c1
IC50 [2]: 20000 nM

Structure (SMILES): COc1cc(Nc2c(C(N)=O)cnc3c(F)cc(S(C)(=O)=O)cc23)ccc1F
IC50 (Blood): 15.8 nM

Structure (SMILES): CS(=O)(=O)c1ccc2ncc(C(N)=O)c(N)c2c1
IC50 [2]: > 31600 nM

More lines, main results first:

IC50 [2]: 20000 nM
Structure (SMILES): CS(=O)(=O)c1ccc2ncc(C(N)=O)c(Sc3cccc(Cl)c3)c2c1

IC50 [2]: 15.8 nM | IC50 (Blood): 251 nM | solubility [3]: 2 µg/mL (≈ 5.32 µM)
Structure (SMILES): CS(=O)(=O)c1ccc2ncc(C(N)=O)c(Nc3cccc(Cl)c3)c2c1

IC50 [2]: 6.31 nM | IC50 (Blood): 251 nM | bioavailability [4]: 47% | half-life [5]: 2 h | clearance [6]: 13 mL/min/kg | solubility [3]: 12 µg/mL (≈ 30.5 µM)
Structure (SMILES): CS(=O)(=O)c1ccc2ncc(C(N)=O)c(Nc3cccc(Cl)c3F)c2c1

IC50 [2]: 20 nM | IC50 (Blood): 316 nM | bioavailability [4]: 23% | half-life [5]: 0.9 h | clearance [6]: 16 mL/min/kg
Structure (SMILES): CS(=O)(=O)c1ccc2ncc(C(N)=O)c(Nc3cccc(C#N)c3)c2c1

bioavailability [4]: 10% | half-life [5]: 1.1 h | clearance [6]: 10 mL/min/kg | solubility [3]: 5 µg/mL (≈ 13.5 µM)
Structure (SMILES): COc1cccc(Nc2c(C(N)=O)cnc3ccc(S(C)(=O)=O)cc23)c1

IC50 [2]: 79.4 nM | IC50 (Blood): 1260 nM
Structure (SMILES): CS(=O)(=O)c1ccc2ncc(C(N)=O)c(Nc3cccc(CN)c3)c2c1

IC50 [2]: 1000 nM
Structure (SMILES): CN(c1cccc(Cl)c1)c1c(C(N)=O)cnc2ccc(S(C)(=O)=O)cc12

IC50 [2]: 3160 nM
Structure (SMILES): CS(=O)(=O)c1ccc2ncc(C(N)=O)c(Oc3cccc(Cl)c3)c2c1

IC50 [2]: 5010 nM
Structure (SMILES): CS(=O)(=O)c1ccc2ncc(C(N)=O)c(Nc3cccc(C(=O)O)c3)c2c1

IC50 [2]: 100 nM | solubility [3]: 30 µg/mL (≈ 83.9 µM) | fold change (FC) (Homo sapiens): > 300
Structure (SMILES): CS(=O)(=O)c1ccc2ncc(C(N)=O)c(Nc3cccc(O)c3)c2c1
fold change (FC) [1]: > 300

IC50 [2]: 31.6 nM | IC50 (Blood): 158 nM | bioavailability [4]: 65% | half-life [5]: 1.9 h | clearance [6]: 21 mL/min/kg | solubility [3]: 4 µg/mL (≈ 10.3 µM) | AUC [11]: 530 ng·h/mL
Structure (SMILES): COc1cc(Nc2c(C(N)=O)cnc3ccc(S(C)(=O)=O)cc23)ccc1F
